Values after ≈ are worked out from the molar mass of the structure shown. Active and inactive are the calls of the source. No cut-off for these calls is given here.
Legend:
[1] = molecular target: Protease (Human immunodeficiency virus 1) (UniProt Q9YQ12); experiment: Inhibition of HIV1 protease dimerization expressed in Escherichia coli Rosetta(DE3) using DABCYL-gamma-abu-Ser-Gln-Asn-Tyr-Pro-Ile-Val-Gln-EDANS as substrate at 28 uM by fluorimetric assay
[2] = molecular target: Protease (Human immunodeficiency virus 1) (UniProt Q9YQ12); experiment: Inhibition of HIV1 protease dimerization expressed in Escherichia coli Rosetta(DE3) at 5 uM by 1-Anilino-8-naphthalene sulfonate-based fluorescent probe binding assay
In short: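 Recombinant PR (350 nM) in 100 mM sodium acetate, 1 M NaCl, 1 mM EDTA, pH 4.7, incubated at 25 °C with or without 5 μM inhibitor. ANS was then added at final 10–60 μM, with final DMSO 0.2% (v/v). Excitation 370 nm, emission 470 nm. Fluorescence was corrected for ANS plus inhibitor without enzyme, and each measurement was averaged over five reads.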

[3] = Inhibition of HIV1 protease ANAM-11 mutant dimerization expressed in Escherichia coli Rosetta(DE3) using DABCYL-gamma-abu-Ser-Gln-Asn-Tyr-Pro-Ile-Val-Gln-EDANS as substrate by Zhang-Poorman kinetic analysis; set-up: species or system Human immunodeficiency virus 1
In short: (§1)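 Recombinant protease produced in E. coli Rosetta (DE3)pLysS from a pET-9 vector. Fluorimetric assay (ex 340, em 490 nm) run in 100 mM sodium acetate, 1 mM EDTA, 1 M NaCl, pH 4.7, at 30 °C with 3% (v/v) final DMSO. Substrate held at 5.2 μM, at least six enzyme concentrations (5.33−18.6 nM), inhibitor 0.5−28 μM. Kid derived from Zhang−Poorman analysis. At least triplicate.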

Protease = Protease (Human immunodeficiency virus 1, UniProt Q9YQ12); experiment: Inhibition of HIV1 protease dimerization expressed in Escherichia coli Rosetta(DE3) using DABCYL-gamma-abu-Ser-Gln-Asn-Tyr-Pro-Ile-Val-Gln-EDANS as substrate by Zhang-Poorman kinetic analysis
Sequence of Protease (Q9YQ12 whole entry): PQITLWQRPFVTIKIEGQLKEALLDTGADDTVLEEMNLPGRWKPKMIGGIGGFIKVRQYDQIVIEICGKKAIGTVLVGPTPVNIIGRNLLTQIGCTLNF
In short: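 Recombinant PR expressed in E. coli Rosetta (DE3)pLysS from a pET-9 vector. Fluorogenic substrate at 5.2 μM (ex 340, em 490 nm) in 100 mM sodium acetate, 1 mM EDTA, 1 M NaCl, pH 4.7, 30 °C, final DMSO 3% (v/v). At least six enzyme concentrations (5.33–18.6 nM) and inhibitor 0.5–28 μM. Kid from Zhang–Poorman analysis, at least triplicate.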

Renin (Homo sapiens) = molecular target: T1, Renin (Homo sapiens) (UniProt P00797); experiment: Inhibition of recombinant renin using Arg-Glu(EDANS)-Ile-His-Pro-Phe-His-Leu-Val-Ile-His-Thr-Lys-(DABCYL)-Arg as substrate at 10 uM by fluorimetric analysis
T1 sequence (whole entry): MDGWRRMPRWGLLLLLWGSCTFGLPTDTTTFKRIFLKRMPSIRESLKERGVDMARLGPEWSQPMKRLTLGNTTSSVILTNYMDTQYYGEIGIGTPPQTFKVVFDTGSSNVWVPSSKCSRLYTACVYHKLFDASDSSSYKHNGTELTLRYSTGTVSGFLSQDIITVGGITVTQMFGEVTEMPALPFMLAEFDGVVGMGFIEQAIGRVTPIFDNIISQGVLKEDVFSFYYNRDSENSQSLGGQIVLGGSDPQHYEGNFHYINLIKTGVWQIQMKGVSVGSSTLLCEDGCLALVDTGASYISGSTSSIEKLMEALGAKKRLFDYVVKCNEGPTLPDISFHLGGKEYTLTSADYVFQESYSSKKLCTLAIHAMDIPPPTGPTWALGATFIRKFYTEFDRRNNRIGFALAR
In short: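 Renin activity read fluorometrically with the EDANS/DABCYL substrate (Km 3.3 μM) at 5 μM in 50 mM Tris–HCl, 100 mM NaCl, 1 mM EDTA, pH 8.0. Excitation 340 nm, emission 500 nm. Compounds were tested at 10 μM.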

[4] = Inhibition of HIV1 protease MDR-HM mutant dimerization expressed in Escherichia coli Rosetta(DE3) using DABCYL-gamma-abu-Ser-Gln-Asn-Tyr-Pro-Ile-Val-Gln-EDANS as substrate by Zhang-Poorman kinetic analysis; set-up: species or system Human immunodeficiency virus 1; in short: as §1
Sus scrofa = species: Sus scrofa; experiment: Inhibition of […] using Abz-Thr-Ile-Nle-(p-NO2-Phe)-Gln-Arg-NH2 as substrate at 10 uM by fluorimetric analysis
In short: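 Pepsin from porcine gastric mucosa assayed fluorometrically in 10 mM NaHCOO, pH 3.5, with 20 μM Abz-Thr-Ile-Nle-(p-NO₂-Phe)-Gln-Arg-NH₂ substrate (Km 13.3 μM). Excitation 337 nm, emission 410 nm. Compounds were tested at 10 μM.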

[5] = Chemical stability in RPMI medium up to 48 hrs in presence of 20% fetal calf serum; format: physicochemical; conditions: cattle
In short: (§2)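 Inhibitor incubated at 37 °C in RPMI culture medium with 20% fetal calf serum for up to 2 days. Incubations stopped with ethanol, cooled to 4 °C and centrifuged, and the supernatant analysed by HPLC. Half-life came from least-squares linear regression of a semilog plot of remaining inhibitor versus incubation time.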

[6] = Half life of the compound in RPMI medium in presence of 20% fetal calf serum; format: physicochemical; conditions: cattle, RPMI medium with 20% fetal calf serum; in short: as §2
[7] = Solubility of the compound; format: physicochemical

Sequence of Protease (Human immunodeficiency virus 1) (Q9YQ12 as listed by the source): as the sequence (Q9YQ12 whole entry) above

**Q.** Which inhibition [1] does the source give for `CC(=O)NNC(=O)NNC(=O)CCNC(=O)CCCOc1ccc2ccc(OCCCC(=O)NCCC(=O)NNC(=O)NNC(C)=O)cc2c1` here?
**A.** The inhibition was 0%.

**Q.** Which inhibition [2] does the source give for `CC(C)[C@H](NC(=O)CCCOc1ccc2ccc(OCCCC(=O)N[C@H](C(=O)NNC(=O)[C@@H](NC(=O)OC(C)(C)C)C(C)C)C(C)C)cc2c1)C(=O)NNC(=O)[C@@H](NC(=O)OC(C)(C)C)C(C)C` here?
**A.** The inhibition was “Active”.

**Q.** And the Ki [3]?
**A.** The Ki was 80 nM.

**Q.** And the Ki (Protease)?
**A.** The Ki was 50 nM.

**Q.** What about the inhibition (Renin (Homo sapiens)) of the same compound?
**A.** The inhibition was “inactive”.

**Q.** What about the Ki [4] of the same compound?
**A.** The Ki was 160 nM.

**Q.** And the inhibition (Sus scrofa)?
**A.** Its inhibition is “inactive”.

**Q.** And the Stability [5]?
**A.** Its Stability is “Stable”.

**Q.** Which inhibition [2] does the source give for `CC(C)CN(C[C@@H](O)[C@H](Cc1ccccc1)NC(=O)O[C@H]1CCOC1)S(=O)(=O)c1ccc(N)cc1` here?
**A.** The inhibition was “inactive”.

**Q.** Which inhibition [2] does the source give for `COC(=O)[C@@H](NC(=O)[C@H](CC(C)C)NC(=O)[C@@H](NC(=O)CCCOc1ccc2ccc(OCCCC(=O)NNC(=O)NNC(=O)N[C@H](C(N)=O)C(C)C)cc2c1)C(C)C)C(C)C` here?
**A.** Its inhibition is “Active”.

**Q.** And the Ki [3]?
**A.** The Ki was 170 nM.

**Q.** And the half-life [6]?
**A.** Its half-life is 1440 min.

**Q.** And the Ki (Protease)?
**A.** Its Ki is 150 nM.

**Q.** And the inhibition (Renin (Homo sapiens))?
**A.** Its inhibition is “inactive”.

**Q.** And the Ki [4]?
**A.** Its Ki is 270 nM.

**Q.** What about the inhibition (Sus scrofa) of the same compound?
**A.** The inhibition was “inactive”.

**Q.** For `CC(=O)NNC(=O)NNC(=O)[C@H](CCCCNC(=O)CCCOc1ccc2ccc(OCCCC(=O)NCCCC[C@H](NC(=O)OC(C)(C)C)C(=O)NNC(=O)NNC(C)=O)cc2c1)NC(=O)OC(C)(C)C`, which inhibition [1] is on record?
**A.** The inhibition was 0%.

**Q.** Which inhibition [2] does the source give for `CC(=O)N[C@H](C(=O)N[C@H](C(=O)N[C@@H](CC(C)C)[C@@H](O)CC(=O)N[C@@H](C)C(=O)N[C@@H](CC(C)C)[C@@H](O)CC(=O)O)C(C)C)C(C)C` here?
**A.** The inhibition was “inactive”.

**Q.** What does the source list for `COC(=O)[C@@H](NC(=O)[C@H](CC(C)C)NC(=O)[C@@H](NC(=O)CCCOc1ccc2ccc(OCCCC(=O)N[C@H](C(=O)N[C@@H](CC(C)C)C(=O)N[C@H](C(=O)OC)C(C)C)C(C)C)cc2c1)C(C)C)C(C)C`?
**A.** inhibition [2]: Active; Ki (Protease): 560 nM

**Q.** For `CC(C)[C@H](NC(=O)NNC(=O)NNC(=O)CCCOc1ccc2ccc(OCCCC(=O)NNC(=O)NNC(=O)N[C@H](C(N)=O)C(C)C)cc2c1)C(N)=O`, which Ki [3] is on record?
**A.** The Ki was 800 nM.

**Q.** And the Ki (Protease)?
**A.** The Ki was 700 nM.

**Q.** And the inhibition (Renin (Homo sapiens))?
**A.** The inhibition was “inactive”.

**Q.** What about the Ki [4] of the same compound?
**A.** Its Ki is 1600 nM.

**Q.** And the inhibition (Sus scrofa)?
**A.** The inhibition was “inactive”.

**Q.** What about the solubility [7] of the same compound?
**A.** The solubility was 300 µg/mL (≈ 394 µM).

**Q.** And the Stability [5]?
**A.** Its Stability is “Stable”.

**Q.** For `COC(=O)CCNC(=O)NNC(=O)NNC(=O)CCCOc1ccc2ccc(OCCCC(=O)NNC(=O)NNC(=O)NCCC(=O)OC)cc2c1`, which inhibition [1] is on record?
**A.** The inhibition was 0%.

**Q.** Which results are given for `COC(=O)[C@@H](NC(=O)[C@H](CC(C)C)NC(=O)[C@@H](NC(=O)CCCOc1ccc2ccc(OCCCC(=O)N[C@H](C(=O)NNC(=O)[C@@H](NC(=O)OC(C)(C)C)C(C)C)C(C)C)cc2c1)C(C)C)C(C)C`?
**A.** inhibition [2]: Active; Ki [3]: 100 nM; half-life [6]: 1440 min; Ki (Protease): 90 nM; inhibition (Renin (Homo sapiens)): inactive; Ki [4]: 160 nM; inhibition (Sus scrofa): inactive

**Q.** With `CC(C)[C@H](NC(=O)CCCOc1ccc2ccc(OCCCC(=O)O)cc2c1)C(=O)NNC(=O)[C@@H](NC(=O)OC(C)(C)C)C(C)C` as the compound, how does the inhibition [1] read?
**A.** Its inhibition is 0%.

**Q.** For `CNC(=O)NNC(=O)NNC(=O)CCCOc1ccc2ccc(OCCCC(=O)NNC(=O)NNC(=O)NC)cc2c1`, which inhibition [1] is on record?
**A.** The inhibition was 13%.

**Q.** Which inhibition [2] does the source give for `CC(C)(C)NC(=O)[C@@H]1C[C@@H]2CCCC[C@@H]2CN1C[C@@H](O)[C@H](Cc1ccccc1)NC(=O)[C@H](CC(N)=O)NC(=O)c1ccc2ccccc2n1` here?
**A.** The inhibition was “inactive”.

**Q.** With `CC(=O)NNC(=O)NNC(=O)[C@@H](NC(=O)CCCOc1ccc2ccc(OCCCC(=O)N[C@H](C(=O)NNC(=O)NNC(C)=O)C(C)C)cc2c1)C(C)C` as the compound, how does the inhibition [1] read?
**A.** Its inhibition is 21%.
